According to ChEMBL document CHEMBL3875165, “Novel broad-spectrum and long-acting parenteral cephalosporins having an acyl cyanamide moiety at the C-3 terminal: Synthesis and structure-activity relationships” (Eur J Med Chem, 2016):
In brackets after ≈: the same amount, converted by molar mass.

What was measured:
[1] = test system: Staphylococcus aureus; test: Antibacterial activity against Staphylococcus aureus SMITH; assay type: functional
Method in brief: (§1)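 Agar dilution MIC on Sensitivity Disk Agar-N with 2-fold serial drug dilutions. Overnight Mueller Hinton broth cultures were diluted to about 10^6 CFU/mL, and 1 µL spots were applied. Plates were incubated 20 h at 37 °C before scoring.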

[2] = test system: Staphylococcus aureus; test: Antibacterial activity against methicillin-resistant Staphylococcus aureus SR2030; assay type: functional
Method in brief: (§2)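 Agar dilution on Sensitivity Disk Agar-N. Overnight Mueller Hinton broth cultures were diluted to about 10^6 CFU/mL, and 1 µL spots were placed on agar plates holding 2-fold serial dilutions of antibiotic. Plates were incubated 20 h at 37 °C and then MICs were scored.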

[3] = test system: Staphylococcus aureus; test: Antibacterial activity against methicillin-resistant Staphylococcus aureus SR3626; assay type: functional; method in brief: as §2
[4] = test system: Escherichia coli; test: Antibacterial activity against Escherichia coli NIHJ JC-2; assay type: functional; method in brief: as §1
[5] = test system: Pseudomonas aeruginosa; test: Antibacterial activity against Pseudomonas aeruginosa PAO1; assay type: functional; method in brief: as §1
[6] = test system: Pseudomonas aeruginosa; test: Antibacterial activity against Pseudomonas aeruginosa SA24; assay type: functional; method in brief: as §1
[7] = AUC (0 to infinity) in monkey at 20 mg/kg, iv administered as bolus dose by HPLC method; assay type: ADME, organism-based, Macaca mulatta; parameters: dose 20 mg/kg, time infinity, route intravenous; conditions: rhesus monkey, in vivo
Method in brief: (§3)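 Three monkeys per group received a single iv bolus of 20 mg/kg (1 mL/kg). Plasma levels were measured by HPLC. AUC0-∞, CLtot and T1/2 came from a 2-compartment fit.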

[8] = Half life in monkey at 20 mg/kg, iv administered as bolus dose by HPLC method; assay type: ADME, organism-based, Macaca mulatta; conditions: rhesus monkey, in vivo; method in brief: as §3
[9] = Half life in mouse at 20 mg/kg, iv administered as bolus dose by band-culture bioassay; conditions: in vivo
[10] = AUC (0 to infinity) in mouse at 20 mg/kg, iv administered as bolus dose by band-culture bioassay; conditions: in vivo
[11] = Total clearance in monkey at 20 mg/kg, iv administered as bolus dose by HPLC method; assay type: ADME, organism-based, Macaca mulatta; conditions: rhesus monkey, in vivo; method in brief: as §3
[12] = Protein binding in ICR mouse plasma after 30 mins by ultra-filtration method; assay type: ADME, cell-free; conditions: read-out: PPB (converted)
Method in brief: (§4)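 Mouse or monkey plasma was adjusted to pH 7 with CO2 and spiked with compound to a final 10 µg/ml. It was incubated 30 min at 37 °C, then ultrafiltered by centrifugation at 3200 rpm for 30 min at 25 °C. Free drug in the filtrate was measured by bioassay to give the bound fraction.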

[13] = Protein binding in cynomolgus monkey plasma after 30 mins by ultra-filtration method; assay type: ADME, cell-free, Macaca fascicularis; conditions: read-out: PPB (converted); method in brief: as §4
[14] = test system: Staphylococcus aureus; test: Antibacterial activity against Staphylococcus aureus SMITH after 20 hrs by agar dilution method; assay type: functional; method in brief: as §1
[15] = test system: Streptococcus pneumoniae; test: Antibacterial activity against penicillin-resistant Streptococcus pneumoniae SR16675 after 20 hrs by agar dilution method; assay type: functional; conditions: SR16675, 20 h; method in brief: as §2
[16] = test system: Streptococcus pneumoniae; test: Antibacterial activity against penicillin-resistant Streptococcus pneumoniae SR16750 after 20 hrs by agar dilution method; assay type: functional; conditions: SR16750, 20 h; method in brief: as §2
[17] = test system: Haemophilus influenzae; test: Antibacterial activity against beta-lactamase non-producing penicillin-resistant Haemophilus influenzae SR11435 after 20 hrs by agar dilution method; assay type: functional; conditions: SR11435, 20 h; method in brief: as §2
[18] = test system: Haemophilus influenzae; test: Antibacterial activity against beta-lactamase non-producing penicillin-resistant Haemophilus influenzae SR24106 after 20 hrs by agar dilution method; assay type: functional; conditions: SR24106, 20 h; method in brief: as §2
[19] = test system: Moraxella catarrhalis; test: Antibacterial activity against Moraxella catarrhalis SR24290 after 20 hrs by agar dilution method; assay type: functional; conditions: SR24290, 20 h; method in brief: as §1
[20] = test system: Escherichia coli; test: Antibacterial activity against Escherichia coli NIHJ JC-2 after 20 hrs by agar dilution method; assay type: functional; conditions: NIHJ JC-2, 20 h; method in brief: as §1
[21] = test system: Streptococcus pneumoniae; test: Antibacterial activity against penicillin-susceptible Streptococcus pneumoniae SR16605 infected in sc dosed mouse assessed as protection against bacterial infection by measuring increase in mouse survival administered 1 and 5 hrs post infection measured after 7 days; assay type: functional
Method in brief: (§5)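 Mouse septicemia model in six-week-old male Jcl:ICR mice (19 to 25 g). Mice were infected intraperitoneally with 0.5 mL of S. pneumoniae suspension in hog mucin. Compound was given subcutaneously 1 and 5 h after infection. Mortality was recorded over 7 days, and ED50 with 90% confidence limits was derived by the logit method.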

[22] = test system: Streptococcus pneumoniae; test: Antibacterial activity against penicillin-resistant Streptococcus pneumoniae SR16754 infected in sc dosed mouse assessed as protection against bacterial infection by measuring increase in mouse survival administered 1 and 5 hrs post infection measured after 7 days; assay type: functional; method in brief: as §5
[23] = test system: Streptococcus pneumoniae; test: Antibacterial activity against penicillin-susceptible Streptococcus pneumoniae SR16605 after 20 hrs by agar dilution method; assay type: functional; conditions: SR16605, 20 h; method in brief: as §2
[24] = test system: Streptococcus pneumoniae; test: Antibacterial activity against penicillin-resistant Streptococcus pneumoniae SR16754 after 20 hrs by agar dilution method; assay type: functional; conditions: SR16754, 20 h; method in brief: as §2
[25] = test system: Streptococcus pneumoniae; test: Potency index, ratio of Ceftriaxone MIC to compound MIC for penicillin-susceptible Streptococcus pneumoniae SR16605; assay type: functional
[26] = Total clearance in mouse at 20 mg/kg, iv administered as bolus dose by band-culture bioassay; conditions: in vivo

Row | Compound | MIC [1] [µg/mL] | MIC [2] [µg/mL] | MIC [3] [µg/mL] | MIC [4] [µg/mL] | MIC [5] [µg/mL] | MIC [6] [µg/mL] | AUC [7] [ng·h/mL] | half-life [8] [h] | half-life [9] [h] | AUC(0-inf) [10] [ng·h/mL] | clearance [11] [mL/min/kg] | fraction unbound at 0.5 h [12] | fraction unbound at 0.5 h [13] | MIC [14] [µg/mL] | MIC [15] [µg/mL] | MIC [16] [µg/mL] | MIC [17] [µg/mL] | MIC [18] [µg/mL] | MIC [19] [µg/mL] | MIC [20] [µg/mL] | also measured
1 | CCO/N=C(\C(=O)N[C@@H]1C(=O)N2C(C(=O)[O-])=C(C[n+]3ccc(-c4c[nH]c(C(=O)O)c4)cc3)CS[C@H]12)c1nsc(N)n1 | 3.1 (≈ 5.18 µM) | 12.5 (≈ 20.9 µM) | 25 (≈ 41.8 µM) | 0.05 (≈ 0.0835 µM) | 0.8 (≈ 1.34 µM) | 0.8 (≈ 1.34 µM) |  |  |  |  |  |  |  |  |  |  |  |  |  |  | 
2 | CCO/N=C(\C(=O)N[C@@H]1C(=O)N2C(C(=O)[O-])=C(C[n+]3ccc(-c4c[nH]c(C(=O)NC#N)c4)cc3)CS[C@H]12)c1nsc(N)n1 | 1.6 (≈ 2.57 µM) | 12.5 (≈ 20.1 µM) | 12.5 (≈ 20.1 µM) | 0.1 (≈ 0.161 µM) | 0.8 (≈ 1.28 µM) | 0.4 (≈ 0.642 µM) | 22000 | 2 | 0.4 | 27300 |  |  |  |  |  |  |  |  |  |  | 
3 | CCO/N=C(\C(=O)N[C@@H]1C(=O)N2C(C(=O)[O-])=C(/C=C/C[n+]3ccc(-c4nc(/C([O-])=N/C#N)cs4)cc3)CS[C@H]12)c1csc(N)n1.[Na+] |  |  |  |  |  |  | 37500 | 3.88 | 0.67 | 20900 | 0.49 | 0.81 | 0.27 | 0.5 | 0.25 | 0.25 | 0.031 | 0.063 | 1 | 0.063 | ED50 [21]: 0.017 mg/kg; ED50 [22]: 0.71 mg/kg; MIC [23]: 0.008 µg/mL; MIC [24]: 0.25 µg/mL; Ratio [25]: 2 - 3; clearance [26]: 16 mL/min/kg
4 | CCO/N=C(\C(=O)N[C@@H]1C(=O)N2C(C(=O)[O-])=C(C[n+]3ccc(-c4cc[nH]c4)cc3)CS[C@H]12)c1nsc(N)n1 | 0.4 (≈ 0.721 µM) | 1.6 (≈ 2.88 µM) | 6.3 (≈ 11.4 µM) | 0.02 (≈ 0.0361 µM) | 0.8 (≈ 1.44 µM) | 0.8 (≈ 1.44 µM) |  |  |  |  |  |  |  |  |  |  |  |  |  |  | 
5 | CO/N=C(\C(=O)N[C@@H]1C(=O)N2C(C(=O)[O-])=C(C[n+]3ccn4ncccc43)CS[C@H]12)c1nsc(N)n1 [CEFOZOPRAN] | 0.8 (≈ 1.55 µM) | 12.5 (≈ 24.2 µM) | 50 (≈ 97 µM) | 0.05 (≈ 0.097 µM) | 0.8 (≈ 1.55 µM) | 0.4 (≈ 0.776 µM) | 15000 | 1.2 | 0.4 | 30300 |  |  |  |  |  |  |  |  |  |  | 
6 | CCO/N=C(\C(=O)N[C@@H]1C(=O)N2C(C(=O)[O-])=C(/C=C/C[n+]3ccc(-c4cc(/C([O-])=N/C#N)n(C)n4)cc3)CS[C@H]12)c1csc(N)n1.[Na+] |  |  |  |  |  |  | 21800 | 2.96 | 0.82 | 21300 | 0.81 | 0.59 | 0.41 | 0.5 | 0.125 | 0.5 | 0.063 | 0.25 | 8 | 0.25 | clearance [26]: 13.2 mL/min/kg
7 | CCO/N=C(\C(=O)N[C@@H]1C(=O)N2C(C(=O)[O-])=C(/C=C/C[n+]3cccc(/C([O-])=N/C#N)c3)CS[C@H]12)c1csc(N)n1.[Na+] |  |  |  |  |  |  | 9500 | 1.33 | 0.55 | 14100 | 1.79 | 0.94 | 0.67 | 0.5 | 0.25 | 0.5 | 0.063 | 0.125 | 2 | 0.125 | clearance [26]: 23.7 mL/min/kg
